According to ChEMBL document CHEMBL1151437, “Activity of a potent hepatitis C virus polymerase inhibitor in the chimpanzee model” (Antimicrob Agents Chemother, 2007):

How the values were obtained:
[1] = Inhibition of HCV 1a H77 NS5B polymerase by [3H]UTP incorporation assay; set-up: species or system Hepatitis C virus (isolate H77)
Hepatitis C virus [2] = experiment: Inhibition of HCV 1b strain N NS5B polymerase by [3H]UTP incorporation assay; set-up: species or system Hepatitis C virus subtype 1b
Hepatitis C virus [3] = experiment: Antiviral activity against HCV 1a H77 after 4 days by RT-PCR; format: functional, organism-based, Hepacivirus hominis; settings: genotype 1a H77, 96 h
Procedure, shortened: (§1)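 Subgenomic replicon cells (genotype 1b strain N, or chimeric 1a H77/1b Con1) grown in DMEM with 10% FBS and 400 µg/ml G418. Next day, the medium was switched to 5% FBS with inhibitor in half-log dilutions. After 4 days, total RNA was extracted and replicon RNA copies were counted by TaqMan real-time RT-PCR. Potency came from the fall in copy number.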

Hepatitis C virus [4] = experiment: Antiviral activity against HCV 1b strain N after 4 days by RT-PCR; format: functional, organism-based, Hepacivirus hominis; settings: genotype 1b strain N, 96 h; procedure, shortened: as §1
Hepatitis C virus [5] = experiment: Antiviral activity against HCV 1a H77 after 4 days by RT-PCR in presence of 40% human serum; format: functional, organism-based, Hepacivirus hominis; settings: genotype 1a H77, 96 h
Procedure, shortened: (§2)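 They were exposed for 4 days to half-log inhibitor dilutions in medium with 5% FBS plus 40% human serum, to assess protein binding. Replicon RNA copy number was then measured by TaqMan real-time RT-PCR on extracted total RNA.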

Hepatitis C virus [6] = experiment: Antiviral activity against HCV 1b strain N after 4 days by RT-PCR in presence of 40% human serum; format: functional, organism-based, Hepacivirus hominis; settings: genotype 1b strain N, 96 h; procedure, shortened: as §2
Hepatitis C virus [7] = experiment: Ratio of EC50 for HCV 1a H77 in presence of 40% human serum to EC50 for HCV 1a H77 in absence of human serum; format: functional, Hepacivirus hominis, genotype 1a H77
Procedure, shortened: (§3)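 Cells carrying the subgenomic replicon (genotype 1b strain N, or chimeric 1a H77/1b Con1) were maintained in DMEM with 10% FBS and 400 µg/ml G418. The next day they were given medium with 5% FBS and half-log inhibitor dilutions, with or without 40% human serum, for 4 days. Replicon RNA copy number was measured by TaqMan RT-PCR.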

Hepatitis C virus [8] = experiment: Ratio of EC50 for HCV 1b strain N in presence of 40% human serum to EC50 for HCV 1b strain N in absence of human serum; format: functional, Hepacivirus hominis, genotype 1b strain N; procedure, shortened: as §3
[9] = Half life in rat at 5 mg/kg, po; format: ADME, organism-based; set-up: dose 5 mg/kg, route oral; settings: in vivo
Procedure, shortened: (§4)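 Rats, dogs and monkeys received one oral 5 mg/kg dose in polyethylene glycol 400. Serum was sampled at 0.3, 0.5, 1, 2, 4, 6, 9, 12 and 24 h. Plasma drug was extracted by acetonitrile protein precipitation with internal standard and quantified by LC-MS against spiked standards (peak-area ratio, linear regression). Limit of quantitation was about 20 ng/ml.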

[10] = Cmax in rat at 5 mg/kg, po; format: ADME, organism-based; set-up: dose 5 mg/kg, route oral; settings: in vivo; procedure, shortened: as §4
[11] = Tmax in rat at 5 mg/kg, po; format: ADME, organism-based; set-up: dose 5 mg/kg, route oral; settings: in vivo; procedure, shortened: as §4
[12] = AUC in rat at 5 mg/kg, po; format: ADME, organism-based; set-up: dose 5 mg/kg, route oral; settings: plasma; procedure, shortened: as §4
[13] = Oral bioavailability in rat at 5 mg/kg; format: ADME, organism-based; settings: in vivo
[14] = Half life in dog at 5 mg/kg, po; format: ADME, organism-based, Canis lupus familiaris; set-up: dose 5 mg/kg, route oral; settings: in vivo; procedure, shortened: as §4
[15] = Cmax in dog at 5 mg/kg, po; format: ADME, organism-based, Canis lupus familiaris; set-up: dose 5 mg/kg, route oral; settings: in vivo; procedure, shortened: as §4
[16] = Tmax in dog at 5 mg/kg, po; format: ADME, organism-based, Canis lupus familiaris; set-up: dose 5 mg/kg, route oral; settings: in vivo; procedure, shortened: as §4
[17] = AUC in dog at 5 mg/kg, po; format: ADME, organism-based, Canis lupus familiaris; set-up: dose 5 mg/kg, route oral; settings: plasma; procedure, shortened: as §4
[18] = Oral bioavailability in dog at 5 mg/kg; format: ADME, organism-based, Canis lupus familiaris; settings: in vivo
[19] = Half life in monkey at 5 mg/kg, po; format: ADME, organism-based, Macaca mulatta; set-up: dose 5 mg/kg, route oral; settings: rhesus monkey, in vivo; procedure, shortened: as §4
[20] = Cmax in monkey at 5 mg/kg, po; format: ADME, organism-based, Macaca mulatta; set-up: dose 5 mg/kg, route oral; settings: rhesus monkey, in vivo; procedure, shortened: as §4
[21] = Tmax in monkey at 5 mg/kg, po; format: ADME, organism-based, Macaca mulatta; set-up: dose 5 mg/kg, route oral; settings: rhesus monkey, in vivo; procedure, shortened: as §4
[22] = AUC in monkey at 5 mg/kg, po; format: ADME, organism-based, Macaca mulatta; set-up: dose 5 mg/kg, route oral; settings: rhesus monkey, plasma; procedure, shortened: as §4
[23] = Oral bioavailability in monkey at 5 mg/kg; format: ADME, organism-based, Macaca mulatta; settings: rhesus monkey, in vivo
[24] = Cmax in HCV 1a H77 infected chimpanzee at 30 mg/kg, po BID for 14 days measured after 2 hrs of postdose; format: ADME, organism-based, Pan troglodytes; set-up: dose 30 mg/kg, route oral; settings: in vivo
Procedure, shortened: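 Chimpanzees were dosed orally at 30 mg/kg BID for 14 days. Plasma drug was measured by LC-MS. For the genotype 1a animal, the value is the mean of three samples taken 2 h after the a.m. dose on days 2, 3 and 4.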

[25] = Cmax in HCV 1b strain N infected chimpanzee at 30 mg/kg, po BID for 14 days measured after 2 hrs of postdose; format: ADME, organism-based, Pan troglodytes; set-up: dose 30 mg/kg, route oral; settings: in vivo
Hepatitis C virus [26] = experiment: Antiviral activity against HCV 1a H77 infected in chimpanzee assessed as reduction in viral load at 30 mg/kg, po BID for 14 days measured on day 2 postdosing; format: functional, Hepacivirus hominis, genotype 1a H77
Procedure, shortened: (§5)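 One chimpanzee infected with genotype 1a and one with genotype 1b were dosed orally with 30 mg/kg BID for 14 days. Serum viral load was measured by TaqMan quantitative RT-PCR. A pretreatment serum sample (day 0) served as the baseline.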

Hepatitis C virus [27] = experiment: Antiviral activity against HCV 1b strain N infected in chimpanzee assessed as reduction in viral load at 30 mg/kg, po BID for 14 days measured on day 2 postdosing; format: functional, Hepacivirus hominis, genotype 1b strain N; procedure, shortened: as §5
Hepatitis C virus [28] = experiment: Antiviral activity against wild type HCV 1b strain N infected in chimpanzee; format: functional, organism-based, Hepacivirus hominis; settings: genotype 1b strain N
Hepatitis C virus [29] = experiment: Antiviral activity against HCV 1b strain N with NS5B polymerase C316Y mutation infected in chimpanzee measured on day 2; format: functional, organism-based, Hepacivirus hominis; settings: genotype 1b strain N, 48 h
Hepatitis C virus [30] = experiment: Antiviral activity against HCV 1b strain N with NS5B polymerase C316Y mutation infected in chimpanzee measured on day 5; format: functional, organism-based, Hepacivirus hominis; settings: genotype 1b strain N, 120 h
Hepatitis C virus [31] = experiment: Antiviral activity against HCV 1b strain N with NS5B polymerase C316Y mutation infected in chimpanzee measured on day 11; format: functional, organism-based, Hepacivirus hominis; settings: genotype 1b strain N, 264 h
Hepatitis C virus [32] = experiment: Antiviral activity against HCV 1b strain N with NS5B polymerase C316Y mutation infected in chimpanzee measured on day 28; format: functional, organism-based, Hepacivirus hominis; settings: genotype 1b strain N, 672 h
Hepatitis C virus [33] = experiment: Drug resistance, ratio of EC50 for HCV 1b strain N with NS5B polymerase C316Y mutation to EC50 for wild type HCV 1b strain N infected in chimpanzee measured on day 2; format: functional, Hepacivirus hominis, genotype 1b strain N
Hepatitis C virus [34] = experiment: Drug resistance, ratio of EC50 for HCV 1b strain N with NS5B polymerase C316Y mutation to EC50 for wild type HCV 1b strain N infected in chimpanzee measured on day 5; format: functional, Hepacivirus hominis, genotype 1b strain N
Hepatitis C virus [35] = experiment: Drug resistance, ratio of EC50 for HCV 1b strain N with NS5B polymerase C316Y mutation to EC50 for wild type HCV 1b strain N infected in chimpanzee measured on day 11; format: functional, Hepacivirus hominis, genotype 1b strain N
Hepatitis C virus [36] = experiment: Drug resistance, ratio of EC50 for HCV 1b strain N with NS5B polymerase C316Y mutation to EC50 for wild type HCV 1b strain N infected in chimpanzee measured on day 28; format: functional, Hepacivirus hominis, genotype 1b strain N
Hepatitis C virus [37] = experiment: Antiviral activity against HCV 1a H77 with NS5B polymerase G554D mutation infected in chimpanzee measured on day 2; format: functional, organism-based, Hepacivirus hominis; settings: genotype 1a H77, 48 h
Hepatitis C virus [38] = experiment: Antiviral activity against HCV 1a H77 with NS5B polymerase G554D mutation infected in chimpanzee measured on day 5; format: functional, organism-based, Hepacivirus hominis; settings: genotype 1a H77, 120 h
Hepatitis C virus [39] = experiment: Antiviral activity against HCV 1a H77 with NS5B polymerase G554D mutation infected in chimpanzee measured on day 16; format: functional, organism-based, Hepacivirus hominis; settings: genotype 1a H77, 384 h
Hepatitis C virus [40] = experiment: Antiviral activity against HCV 1a H77 with NS5B polymerase Y448C mutation infected in chimpanzee measured on day 28; format: functional, organism-based, Hepacivirus hominis; settings: genotype 1a H77, 672 h
Hepatitis C virus [41] = experiment: Drug resistance, ratio of EC50 for HCV 1a H77 with NS5B polymerase G554D mutation to EC50 for wild type HCV 1a H77 infected in chimpanzee measured on day 2; format: functional, Hepacivirus hominis, genotype 1a H77
Hepatitis C virus [42] = experiment: Drug resistance, ratio of EC50 for HCV 1a H77 with NS5B polymerase G554D mutation to EC50 for wild type HCV 1a H77 infected in chimpanzee measured on day 5; format: functional, Hepacivirus hominis, genotype 1a H77
Hepatitis C virus [43] = experiment: Drug resistance, ratio of EC50 for HCV 1a H77 with NS5B polymerase G554D mutation to EC50 for wild type HCV 1a H77 infected in chimpanzee measured on day 16; format: functional, Hepacivirus hominis, genotype 1a H77
Hepatitis C virus [44] = experiment: Drug resistance, ratio of EC50 for HCV 1a H77 with NS5B polymerase Y448C mutation to EC50 for wild type HCV 1a H77 infected in chimpanzee measured on day 28; format: functional, Hepacivirus hominis, genotype 1a H77

CC(C)CC[C@@]1(C)C(=O)C(C2=NS(=O)(=O)c3cc(NS(C)(=O)=O)ccc3N2)=C(O)c2ccccc21
IC50 [1]: 1.25 nM
IC50 (Hepatitis C virus [2]): 0.33 nM
EC50 (Hepatitis C virus [3]): 11 nM
EC50 (Hepatitis C virus [4]): 3 nM
EC50 (Hepatitis C virus [5]): 143 nM
EC50 (Hepatitis C virus [6]): 42 nM
fold change (FC) (Hepatitis C virus [7]): 13
fold change (FC) (Hepatitis C virus [8]): 15
half-life [9]: 7.6 h
Cmax [10]: 310 ng/mL
Tmax [11]: 4.2 h
AUC [12]: 3300 ng·h/mL
bioavailability [13]: 62.7%
half-life [14]: 10.7 h
Cmax [15]: 1940 ng/mL
Tmax [16]: 0.4 h
AUC [17]: 10500 ng·h/mL
bioavailability [18]: 89.3%
half-life [19]: 1.9 h
Cmax [20]: 520 ng/mL
Tmax [21]: 2.7 h
AUC [22]: 1500 ng·h/mL
bioavailability [23]: 15.2%
Cmax [24]: 5490 ng/mL
Cmax [25]: 8590 ng/mL
log10cfu (Hepatitis C virus [26]): 1.4 /ml
log10cfu (Hepatitis C virus [27]): 2.5 /ml
EC50 (Hepatitis C virus [28]): 0.9 nM
EC50 (Hepatitis C virus [29]): 25 nM
EC50 (Hepatitis C virus [30]): 1200 nM
EC50 (Hepatitis C virus [31]): 1800 nM
EC50 (Hepatitis C virus [32]): 350 nM
fold change (FC) (Hepatitis C virus [33]): 28
fold change (FC) (Hepatitis C virus [34]): 1330
fold change (FC) (Hepatitis C virus [35]): 2000
fold change (FC) (Hepatitis C virus [36]): 389
EC50 (Hepatitis C virus [37]): 7.7 nM
EC50 (Hepatitis C virus [38]): 4.5 nM
EC50 (Hepatitis C virus [39]): 13.8 nM
EC50 (Hepatitis C virus [40]): 8.2 nM
fold change (FC) (Hepatitis C virus [41]): 2.2
fold change (FC) (Hepatitis C virus [42]): 1.3
fold change (FC) (Hepatitis C virus [43]): 3.9
fold change (FC) (Hepatitis C virus [44]): 2.3

COc1ccc2c(O[C@@H]3C[C@H]4C(=O)N[C@]5(C(=O)O)C[C@H]5/C=C\CCCCC[C@H](NC(=O)OC5CCCC5)C(=O)N4C3)cc(-c3csc(NC(C)C)n3)nc2c1 [CILUPREVIR]
EC50 (Hepatitis C virus [28]): 1.4 nM
EC50 (Hepatitis C virus [29]): 1.3 nM
EC50 (Hepatitis C virus [30]): 1.3 nM
EC50 (Hepatitis C virus [31]): 1.1 nM
EC50 (Hepatitis C virus [32]): 1.3 nM
fold change (FC) (Hepatitis C virus [33]): 1
fold change (FC) (Hepatitis C virus [34]): 1.1
fold change (FC) (Hepatitis C virus [35]): 0.8
fold change (FC) (Hepatitis C virus [36]): 1
EC50 (Hepatitis C virus [37]): 2.7 nM
EC50 (Hepatitis C virus [38]): 3.1 nM
EC50 (Hepatitis C virus [39]): 2.8 nM
EC50 (Hepatitis C virus [40]): 3.3 nM
fold change (FC) (Hepatitis C virus [41]): 0.9
fold change (FC) (Hepatitis C virus [42]): 1
fold change (FC) (Hepatitis C virus [43]): 0.9
fold change (FC) (Hepatitis C virus [44]): 1.1
